Furin inhibitor: inhibitors of human furin | inhibition, % at 20 µM or 30 µM | P09958 | AID 463115 | purified furin, fluorogenic substrate cleavage | 220,000 tested, 0.061% active; in the data active = inhibition above about 25%
Target sequence (P09958 108-714 limits assumed): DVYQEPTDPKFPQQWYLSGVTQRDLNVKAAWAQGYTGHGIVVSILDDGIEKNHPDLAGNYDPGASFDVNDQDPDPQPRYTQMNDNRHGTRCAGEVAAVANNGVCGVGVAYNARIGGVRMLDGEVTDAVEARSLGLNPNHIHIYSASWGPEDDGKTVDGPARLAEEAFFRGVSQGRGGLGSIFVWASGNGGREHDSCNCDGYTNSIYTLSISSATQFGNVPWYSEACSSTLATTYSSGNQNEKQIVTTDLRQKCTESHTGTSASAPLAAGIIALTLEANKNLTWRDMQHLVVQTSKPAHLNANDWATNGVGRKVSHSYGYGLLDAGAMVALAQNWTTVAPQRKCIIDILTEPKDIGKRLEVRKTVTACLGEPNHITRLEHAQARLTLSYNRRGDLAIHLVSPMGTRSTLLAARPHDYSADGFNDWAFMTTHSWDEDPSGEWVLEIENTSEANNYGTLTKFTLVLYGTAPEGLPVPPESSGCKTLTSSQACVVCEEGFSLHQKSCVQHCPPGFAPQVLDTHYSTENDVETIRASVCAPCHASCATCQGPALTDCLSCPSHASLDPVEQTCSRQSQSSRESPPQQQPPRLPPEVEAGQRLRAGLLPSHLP
NPY1 pot ag: potentiates or activates human NPY-Y1 receptor; P25929; NPY-Y1 expressing cells, potentiator/agonist activation; activation, % at 3.6 µM; 220,000 tested, 0.37% active; in the data active = activation above about 33%, passing the limit was not always enough;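 note: cells stimulated with NPY at EC10 then isoproterenol at EC100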
NPY Y1 blocker: blocks the human neuropeptide Y Y1 receptor. P25929. HEK293-CNG Y1 cells, membrane potential fluorescence; NPY at EC95, then isoproterenol. inhibition, % at 3.6 µM. 200,000 tested, 1% active. AID 1040;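 active = inhibition above the campaign mean inhibition of all tested compounds plus 3 SD, cut at about 20% in these data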
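Material: HEK293 Y1/CNG channel cell line; also added: NPY (25 nM), isoproterenol (1 µM), Ro 20-1724 (25 µM); doses: one concentration, 3.6 µM, in 0.4% DMSO; schedule: compound incubation 1 h at room temperature, readout 45 min post-stimulation; technique: membrane potential fluorescence; measure: fluorescence ratio normalized to % inhibition between controls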
NPY-Y2 antag: NPY-Y2 (human) receptor antagonism; P49146; NPY-Y2 expressing cells, antagonist mode; inhibition, % at 2.7 µM; 140,000 tested, 0.99% active; in the data active = inhibition above about 17%
NPY2 pot ag: potentiators or agonists of human neuropeptide Y receptor Y2 | cells expressing NPY-Y2, potentiator/agonist read-out | activation, % at 3.6 µM | P49146 | 220,000 tested, 0.45% active; in the data active = activation above about 27%;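 note: cells stimulated with NPY near EC25 plus isoproterenol at EC100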
KCC2 mod: modulators of human KCC2 chloride dependent transport; Q9H2X9; KCC2 cells, thallium flux FluoZin-2 fluorescence; B-score of Tl+ flux slope (higher = more flux/activation; lower = inhibition) at 10 µM; 190,000 tested, 2.2% active;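 active = thallium flux slope and its plate-corrected score both differing from the plate sample mean at a set confidence after two filtering rounds, in either direction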;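 note: slope of fluorescence scaled to starting intensity during 10 to 20 s after thallium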
KCC2 secondary: KCC2 (human) modulation, secondary assay. shares compounds with KCC2 mod. HEK293-KCC2, thallium flux, FluoZin2 fluorescence; stronger effect = higher value. normalised thallium flux (F/F0 slope) at 10 µM. 3,700 tested, 15% active. AID 1713;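 active = thallium flux slope above the same plate's solvent-only control mean plus 3 SD; inconclusive = the two replicate wells disagree; inactive = no significant difference from solvent-only control wells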
KCC2 bumet counter: bumetanide-insensitive thallium flux in KCC2 cells with ouabain, counter-screen; normalized thallium flux at 10 µM; 3,700 tested, 49% active; HEK293-KCC2 + bumetanide/ouabain, thallium flux FluoZin2; stronger effect = higher value; shares compounds with KCC2 mod;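 active = thallium entry rate above the same plate's blocked-transporter control wells by more than 3 SD; inconclusive = the two repeat wells disagree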;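 note: raw slope of fluorescence over initial fluorescence between 10 and 20 s after thallium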
KCC2 secondary2: KCC2 (human) modulation, second secondary assay; normalized thallium flux at 10 µM; HEK293-KCC2, thallium flux FluoZin2 fluorescence; actives lie on both sides; F/F0 rise rate, 10–20 s post-thallium; shares compounds with KCC2 mod; 3,700 tested, 23% active;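 active = thallium flux slope more than 3 SD above or below the plate's solvent-only control mean, mostly below; inconclusive = the two repeat wells disagreed; inactive = no significant shift from solvent-only controls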
HEK293 Tl flux: parental HEK flux effect, counter-screen; HEK293 parental cells, thallium flux FluoZin2, ouabain; baseline-ratio fluorescence slope, 10–20 s after thallium; shares compounds with KCC2 mod; thallium flux rate (normalised fluorescence) at 10 µM; 3,700 tested, 46% active;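 active = thallium flux rate significantly above the same plate's solvent-only control wells, beyond their mean plus 3 SD; inconclusive = the two replicate wells gave conflicting results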
KCC2 ouabain: confirmation of human KCC2 modulators with ouabain. shares compounds with KCC2 mod. HEK293-KCC2, thallium flux FluoZin2 fluorescence; bidirectional: low = inhibitor, high = activator. raw Tl+ flux slope (below DMSO = inhibition, above = activation) at 10 µM. 3,700 tested, 48% active. AID 1717;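 active = thallium flux slope beyond 3 SD from same-plate DMSO control mean in most replicates, usually higher, sometimes lower; inconclusive = repeat tests gave conflicting results; inactive = no significant difference from controls in most replicates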;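 note: slope of initial-normalized fluorescence between seconds 10 and 20 after thallium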
HEK293 Tl flux2: parental HEK flux effect, counter-screen 2. shares compounds with KCC2 mod. HEK293 parental, thallium flux FluoZin-2 fluorescence slope. thallium flux slope at 10 µM. 3,700 tested, 33% active. AID 1718;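 active = thallium flux slope above the same plate's solvent-control mean plus 3 SD in both duplicate wells; inconclusive = duplicate wells that disagreed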;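 note: run without ouabain in cells lacking the KCC2 cotransporter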
Hits are given with their value; – = inactive; ? = inconclusive; · = not tested or not shown. An excerpt weighted towards active compounds, which were near 3.7% of everything screened.

SMILES | Furin inhibitor | NPY1 pot ag | NPY Y1 blocker | NPY-Y2 antag | NPY2 pot ag | KCC2 mod | KCC2 secondary | KCC2 bumet counter | KCC2 secondary2 | HEK293 Tl flux | KCC2 ouabain | HEK293 Tl flux2
OCc1ccccc1CNCc1ccccc1 | – | – | – | – | – | · | – | – | – | – | – | –
Cc1[nH]c2ccccc2c1SCC(=O)N1CCN(c2ccccc2)CC1 | – | – | – | – | – | -3.9 | – | – | 0.022 | – | 0.015 | –
S=C(N/N=C/c1ccc(Cl)c(Cl)c1)Nc1ccccc1Cl | – | – | – | · | – | 3.9 | – | 0.03 | – | 0.016 | 0.032 | 0.012
CC(=O)N/N=C/c1cc(C)n(-c2ccc(Br)cc2)c1C | – | – | – | – | – | – | · | · | · | · | · | ·
Cc1cc(=O)oc2cc(OCC(O)CN3CCN(c4ccc(F)cc4)CC3)ccc12 (stereo unspecified) | – | – | – | – | – | – | · | · | · | · | · | ·
Cc1ccccc1CSCCNS(C)(=O)=O | – | – | – | – | – | · | – | – | – | – | – | –
COc1ccc([C@@H]2Sc3ccccc3N(CCN(C)C)C(=O)[C@@H]2OC(C)=O)cc1 | – | – | – | – | – | 4.4 | – | – | – | – | – | –
CNC(=S)Nc1ccc(N2CCN(c3ccc(C(F)(F)F)cn3)CC2)nc1 | – | – | · | · | – | – | · | · | · | · | · | ·
CCOC(=O)c1ccc(NC(=S)NC(=O)c2nn(CC)cc2Br)cc1 | – | – | – | – | – | 5.96 | – | 0.00974 | – | 0.00916 | – | 0.0118
Cc1csc(N(C)C(=O)CSc2nnc(COc3cccc4ccccc34)o2)n1 | – | – | – | – | – | · | – | – | – | – | 0.015 | –
Cc1ccc(/C=N/n2c(-c3cccc(Cl)c3)n[nH]c2=S)o1 | – | – | · | · | – | 45 | – | 0.046 | – | 0.029 | 0.04 | 0.02
O=[N+]([O-])c1cc(-c2ccn[nH]2)ccc1Cl | – | – | – | · | – | – | · | · | · | · | · | ·
CC(=O)n1cc(N(C(=O)CCl)c2ccccc2)c2ccccc21 | – | – | · | · | – | – | · | · | · | · | · | ·
Cc1cc(C)c2nc(SC3CCOC3=O)cc(C)c2c1 (stereo unspecified) | – | – | – | · | – | 11 | – | ? | – | 0.011 | – | ?
Cc1ccc(C)c(NS(=O)(=O)c2ccc3c(c2)Cc2cc(S(=O)(=O)Nc4cc(C)ccc4C)ccc2-3)c1 | – | – | – | – | – | – | · | · | · | · | · | ·
O=C(CSc1ccccc1C(=O)NCc1ccccc1)NC12CC3CC(CC(C3)C1)C2 | – | – | – | – | – | -3.6 | ? | ? | 0.022 | – | ? | –
S=c1[nH]nc(-c2cccc(Cl)c2)n1/N=C/c1ccc(-c2ccccc2Br)o1 | – | – | · | · | – | – | · | · | · | · | · | ·
CCC1CCc2[nH]nc(C(=O)O)c2C1 (stereo unspecified) | – | – | – | – | – | 4.3 | – | – | – | – | – | –
CCN(CC)Cc1c(C(=O)N2CCc3ccccc3C2)nc2ccc(Cl)cn12 | – | – | – | · | – | – | · | · | · | · | · | ·
O=C1c2ccccc2C(Nc2ccc(S(=O)(=O)N3CCCCC3)cc2)N1Cc1ccco1 (stereo unspecified) | – | – | – | – | – | -5.14 | – | – | ? | 0.0062 | 0.0143 | –
CCOC(=O)CC1Sc2ccccc2NC1=S (stereo unspecified) | – | – | · | · | – | 6.9 | – | 0.024 | – | ? | 0.031 | ?

Source: PubChem BioAssay
